# Source: PubChem
# NR2E3 ag-1 = activates human NR2E3 receptor; AID 602229; Q9Y5X4; hit rate 0.35% among 360,000; CHO-S Gal4-NCOR/VP16-NR2E3 two-hybrid, luciferase; inhibition of corepressor binding, % at 3.98 µM;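 active = inhibition above the mean of all tested compounds plus 3 SD, cut at about 70% in these data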;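 also: 0% = DMSO with NR2E3 transfected cells and 100% = cells lacking NR2E3 construct; higher means lower luciferase signal from less NR2E3 corepressor binding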
# Target sequence (Q9Y5X4 whole entry, looked up, the tested form may be a part): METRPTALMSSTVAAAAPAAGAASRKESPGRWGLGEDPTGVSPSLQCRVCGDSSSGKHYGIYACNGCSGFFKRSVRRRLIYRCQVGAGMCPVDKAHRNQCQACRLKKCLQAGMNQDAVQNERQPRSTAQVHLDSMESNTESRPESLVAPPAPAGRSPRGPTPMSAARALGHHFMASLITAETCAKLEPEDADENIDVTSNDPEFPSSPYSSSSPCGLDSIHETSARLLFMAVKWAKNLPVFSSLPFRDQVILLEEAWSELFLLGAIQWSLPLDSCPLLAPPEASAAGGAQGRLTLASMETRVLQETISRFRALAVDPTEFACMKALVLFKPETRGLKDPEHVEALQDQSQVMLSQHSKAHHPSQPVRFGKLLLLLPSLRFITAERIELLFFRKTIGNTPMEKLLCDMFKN
# GalR3 antag = antagonists of human GalR3; O60755; HEK293 GalR3-CNG cAMP membrane potential fluorescence; galR3 body fused to GalR1 C-terminus; inhibition, % at 3 µM; hit rate 0.44% among 360,000;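 active = inhibition above the screen-wide average plus 3 SD, cut at about 13% in these data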;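 also: forskolin and galanin both at EC90 stimulate the cells; cAMP rise reported by CNG channel membrane potential dye signal; 0% = forskolin plus galanin with DMSO and 100% = forskolin alone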
# MsrA inhibitor = bovine MsrA inhibition. hit rate 0.75% among 360,000. purified bovine MsrA, absorbance read-out. inhibition, % at 15.5 µM;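 also: 0% = vehicle wells with enzyme and 100% = reference inhibitor wells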
# NR2E3 ag-2 = NR2E3 (human) agonism; Q9Y5X4; inhibition of corepressor binding, % at 4.78 µM; GST-NR2E3/biotin-RetCOR TR-FRET, 1536-well; hit rate 0.12% among 320,000;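 active = percent inhibition above the cutoff of mean plus 3 SD of all tested compounds, set per screening campaign, cut at about 20% in these data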;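 also: 0% = DMSO wells and 100% = biotin wells as full block of FRET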
#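 Material: NR2E3–RetCOR corepressor complex / Incubation: Compound–protein incubation for 5 h at 4 °C / Dosing: compound at 4.8 µM, single dose / Detection: time-resolved FRET / Benchmarks: high control biotin, low control 0.6% DMSO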
# MsrA act = activates bovine MsrA enzyme. purified bovine MsrA, absorbance read-out. activation, % at 10.6 µM. hit rate 0.3% among 360,000. AID 602163; in the data active = activation above about 7.5%;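 also: 0% = vehicle and 100% = reference activator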
# NadD inh = inhibitors of Staphylococcus aureus NadD. purified NadD enzyme, colorimetric absorbance read-out. inhibition, % at 20 µM. hit rate 0.78% among 360,000. AID 602399; in the data active = inhibition above about 26%
# MsrA inh confirm = bovine MsrA inhibition, confirmed; hit rate 41% among 2,300; purified bovine MsrA, absorbance read-out; AID 651822; shares compounds with MsrA inhibitor; inhibition, % at 15.5 µM;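 also: coupled to thioredoxin reductase with NADPH and selenocystamine and DMSO as substrate; 0% = vehicle only and 100% = full effect of reference inhibitor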
# Numbers without * were called inactive; · = not tested or not shown. An excerpt weighted towards active compounds, which were near 2.5% of everything screened. Rule as the data show it, unless noted: active = inhibition above about 4.5%; inactive = the rest.
SMILES,NR2E3 ag-1,GalR3 antag,MsrA inhibitor,NR2E3 ag-2,MsrA act,NadD inh,MsrA inh confirm
CCN(C(=O)CCS(=O)(=O)c1ccc(Br)cc1)c1ccc2c(c1)OCO2,-8,0,14*,1,-2,4,7.3*
O=c1c(Cl)c(N2CCOCC2)cnn1-c1nc2ccccc2[nH]1,-99,-1,4.8*,-1,-4,0,3
COCCNC(=O)c1cc(Sc2nnc(C)s2)nc2ccccc12,·,·,·,1,·,·,·
CC1(c2ccc(Cl)cc2)NC(=O)N(CC(=O)NCc2cccs2)C1=O (stereo not given),7,-3,0,-1,-6,-5,·
Cc1cc(C(=O)N/N=C/C=C/c2ccccc2)n[nH]1,-13,-4,5.8*,1,-7,3,5.1*
CC1=C(C(=O)N2CCOCC2)CC(CC(=O)NCc2cccs2)C(=O)N1Cc1ccc(C(C)(C)C)cc1 (stereo not given),17,3,0,·,-1,8,·
CCC(=O)/C=C1\Sc2ccc(OC)cc2N1CC,6,-5,5.7*,0,-7,3,4
COc1ccc(C(=O)N/C(=C\c2cn(C)c3ccccc23)C(=O)NCCN2CCOCC2)cc1OC,12,-5,4.8*,-4,-12,-3,4
O=C(O)c1cc(NCc2cccs2)ccc1N1CCOCC1,-4,-4,-1,0,-6,1,·
COc1ccc(NC(=O)Nc2ccon2)c(OC)c1,-9,0,2,3,-5,-3,·
Cc1ccc(C(=O)N/C(=C\c2cn(C)c3ccccc23)C(=O)N2CCOCC2)cc1,-26,-6,2,1,-4,0,·
Oc1ccc(/C=N/NC(=S)NCCN2CCOCC2)c(O)c1,-9,-6,4,0,-2,4,·
CCOCCCn1c(SCC(=O)/C(C#N)=C(\C)N)nc2ccccc2c1=O,-12,-1,0,-6,-1,-2,·
COc1ccc2c(c1)-c1c(sn(-c3ccccc3)c1=S)C(C)(C)N2,8,2,4.7*,-4,-6,0,1
Cc1cc(N/C=C/C(=O)c2cccc3ccccc23)no1,-21,1,4.7*,-2,-4,-1,2
Cc1cccc(NC(=O)C2(c3ccc([N+](=O)[O-])cc3)CCCC2)c1,-3,-7,1,5,-2,-8,·
O=C1CCC(C(=O)N2CCCCCCC2)CN1Cc1cccc(C(F)(F)F)c1 (stereo not given),-13,-4,2,2,-2,2,·
CN1CCN(C(=O)c2ccc3c(=O)n(Cc4ccco4)c(=S)[nH]c3c2)CC1,-16,-5,1,1,-11,-3,·
CC1Cc2ccccc2N1C(=O)c1cnc2sccn2c1=O (stereo not given),19,·,5.4*,0,-9,-4,4
COc1ccc(OC)c(-c2csc(CCn3nc(C)cc3C)n2)c1,-13,-1,-1,0,-3,-11,·
COCCNC(=S)N/N=C(\C)c1cc2ccccc2o1,-14,0,8.2*,0,-2,-1,5.2*
S=c1[nH]nc(-c2cc(-c3ccccc3)n[nH]2)n1/N=C/c1c(Cl)cccc1Cl,0,-7,1,0,0,26,·
COCCNC(=O)C(c1ccc(F)cc1)N(C(=O)CCC(=O)Nc1ccccn1)c1ccc(C)cc1 (stereo not given),-12,-8,0,2,-2,-3,·
COc1cc2c(cc1OC)CN(c1ccc([N+](=O)[O-])cc1Cl)CC2,-3,-5,4.8*,3,-1,-2,1
CCN(C(=O)CSc1nnc(C)n1-c1cccc(C)c1)C1CCS(=O)(=O)C1 (stereo not given),-3,-6,0,1,2,-5,·
CC(=O)c1cccc(Oc2cc(NN3CCCCC3)c([N+](=O)[O-])cc2[N+](=O)[O-])c1,-9,-1,18*,2,-4,-12,12*
O=C(NC1CC1)C1=C[C@H](c2ccc(Br)cc2)C[C@H](OCc2ccc(CO)cc2)O1,-16,-5,1,-3,-3,-5,·
COc1cc(-c2nc3ccccn3c2/N=C/c2cc(OC)c(O)cc2Cl)ccc1O,-5,-3,4.7*,-10,-5,16,3
COc1ccc([N+](=O)[O-])cc1NC(=O)C(C)NNC(=O)c1cccc([N+](=O)[O-])c1 (stereo not given),-8,0,2,·,-5,7,·
